Experimental data taken from ChEMBL document CHEMBL3351636, “Synthesis and biological evaluation of sophoridinol derivatives as a novel family of potential anticancer agents” (ACS Med Chem Lett, 2014).
pIC50: −log10 of the molar value. Calls of active or inactive are those of the source. The rule behind the calls is not given here.

Assays:
HepG2 [1] = test: Cytotoxicity against human HepG2 cells after 48 hrs by MTT assay; type: functional, cell-based; settings: HepG2, 48 h
MCF7 [2] = test: Cytotoxicity against adriamycin-resistant human MCF7 cells after 48 hrs by MTT assay; type: functional, cell-based; settings: MCF7, 48 h
MCF7 [3] = test: Cytotoxicity against human MCF7 cells after 48 hrs by MTT assay; type: functional, cell-based; settings: MCF7, 48 h
HepG2 [4] = test: Cell cycle arrest in human HepG2 cells assessed as accumulation at G0/G1 phase at 1.25 to 5 ug/ml after 24 hrs using propidium iodide by flow cytometry; type: functional, cell-based
Summary of the method: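 HepG2 cells incubated 24 h with compound at 1.25, 2.5 and 5.0 μg/mL or left untreated (control); cell cycle distribution read by flow cytometry; significance versus untreated control given as P < 0.05 / P < 0.01.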

[5] = Tmax in Sprague-Dawley rat at 25 mg/kg, po as single dose; type: ADME, organism-based; design: dose 25 mg/kg, route oral; settings: in vivo
Summary of the method: (§1)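 Adult male Sprague–Dawley rats (n = 3) received a single oral dose of 25 mg/kg. Nine blood samples were drawn over 24 h to build a plasma concentration–time curve. Parameters were derived by noncompartmental analysis and reported as mean ± deviation.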

[6] = AUC (0 to t) in Sprague-Dawley rat at 25 mg/kg, po as single dose; type: ADME, organism-based; design: dose 25 mg/kg, route oral; settings: plasma; summary of the method: as §1
[7] = AUC (0 to infinity) in Sprague-Dawley rat at 25 mg/kg, po as single dose; type: ADME, organism-based; design: time infinity, dose 25 mg/kg, route oral; settings: plasma; summary of the method: as §1
[8] = Half life in Sprague-Dawley rat at 25 mg/kg, po as single dose; type: ADME, organism-based; design: dose 25 mg/kg, route oral; settings: in vivo; summary of the method: as §1
[9] = Cmax in Sprague-Dawley rat at 25 mg/kg, po as single dose; type: ADME, organism-based; design: dose 25 mg/kg, route oral; settings: in vivo; summary of the method: as §1
[10] = Mean residence time in Sprague-Dawley rat at 25 mg/kg, po as single dose; type: ADME, organism-based; design: dose 25 mg/kg, route oral; settings: in vivo; summary of the method: as §1

SMILES	pIC50 (HepG2 [1])	other results
OCCCC[C@@H]1[C@H]2CCCN3CCC[C@H](CN1Cc1ccc4ccccc4c1)[C@@H]23	5.10	
COC(=O)CCC[C@@H]1[C@H]2CCCN3CCC[C@H](CN1Cc1ccc(OC)c(OC)c1)[C@@H]23	< 4.40	
COc1ccccc1CN1C[C@H]2CCCN3CCC[C@@H]([C@H]23)[C@H]1CCCCO	4.46	
CCOc1ccc(CN2C[C@H]3CCCN4CCC[C@@H]([C@H]34)[C@H]2CCCCO)cc1OC	< 4.40	
COc1cc(CN2C[C@H]3CCCN4CCC[C@@H]([C@H]34)[C@H]2CCCCO)cc(OC)c1OC	< 4.40	
CC(=O)O[C@H]1C(=O)[C@@]2(C)[C@H]([C@H](OC(=O)c3ccccc3)[C@]3(O)C[C@H](OC(=O)[C@H](O)[C@@H](NC(=O)c4ccccc4)c4ccccc4)C(C)=C1C3(C)C)[C@]1(OC(C)=O)CO[C@@H]1C[C@@H]2O [PACLITAXEL]	4.81	
COC(=O)CCC[C@@H]1[C@H]2CCCN3CCC[C@H](CN1Cc1cccc(OC)c1)[C@@H]23	4.97	
COC(=O)CCC[C@@H]1[C@H]2CCCN3CCC[C@H](CN1Cc1cccc4ccccc14)[C@@H]23	5.48	
COc1ccccc1CN1C[C@H]2CCCN3CCC[C@@H]([C@H]23)[C@H]1CCCC(=O)O	< 4.40	
O=C(O)CCC[C@@H]1[C@H]2CCCN3CCC[C@H](CN1Cc1ccc4ccccc4c1)[C@@H]23	< 4.40	
COC(=O)CCC[C@@H]1[C@H]2CCCN3CCC[C@H](CN1Cc1ccc(OC)cc1)[C@@H]23	4.97	
COC(=O)CCC[C@@H]1[C@H]2CCCN3CCC[C@H](CN1Cc1c4ccccc4cc4ccccc14)[C@@H]23	5.37	
COc1cc(CN2C[C@H]3CCCN4CCC[C@@H]([C@H]34)[C@H]2CCCC(=O)O)cc(OC)c1OC	< 4.40	
COC(=O)CCC[C@@H]1[C@H]2CCCN3CCC[C@H](CN1Cc1ccc4ccccc4c1)[C@@H]23	5.24	
CC(C)(O)CCC[C@@H]1[C@H]2CCCN3CCC[C@H](CN1Cc1c4ccccc4cc4ccccc14)[C@@H]23	5.68	
COc1ccc(CN2C[C@H]3CCCN4CCC[C@@H]([C@H]34)[C@H]2CCCCO)c(Cl)c1OC	4.80	
O=C(CCC[C@@H]1[C@H]2CCCN3CCC[C@H](CN1Cc1c4ccccc4cc4ccccc14)[C@@H]23)c1ccc(Cl)cc1	5.70	
OCCCC[C@@H]1[C@H]2CCCN3CCC[C@H](CN1Cc1cccc4ccccc14)[C@@H]23	5.17	pIC50 (MCF7 [2]): 5.02; pIC50 (MCF7 [3]): 5.04
COc1ccc(CN2C[C@H]3CCCN4CCC[C@@H]([C@H]34)[C@H]2CCCCO)cc1	< 4.40	
O=C1CCC[C@@H]2[C@H]3CCCN4CCC[C@H](CN12)[C@@H]34 [SOPHORIDINE]	< 4.10	Activity (HepG2 [4]): Active
COc1cccc(CN2C[C@H]3CCCN4CCC[C@@H]([C@H]34)[C@H]2CCCCO)c1Cl	4.63	
OCCCC[C@@H]1[C@H]2CCCN3CCC[C@H](CN1Cc1c4ccccc4cc4ccccc14)[C@@H]23	5.51	Tmax [5]: 4.6 h; pIC50 (MCF7 [2]): 5.23; AUC(0-t) [6]: 10.3 µM·h; AUC(0-inf) [7]: 10.5 µM·h; half-life [8]: 12.7 h; Cmax [9]: 3.4 µM; Activity (HepG2 [4]): Active; pIC50 (MCF7 [3]): 5.25; MRT [10]: 5.4 h
COC(=O)CCC[C@@H]1[C@H]2CCCN3CCC[C@H](CN1Cc1cc(OC)c(OC)c(OC)c1)[C@@H]23	< 4.40	
CCC(O)(CC)CCC[C@@H]1[C@H]2CCCN3CCC[C@H](CN1Cc1c4ccccc4cc4ccccc14)[C@@H]23	5.57	
O=C(O)CCC[C@@H]1[C@H]2CCCN3CCC[C@H](CN1Cc1cccc4ccccc14)[C@@H]23	< 4.40	
Fc1ccc(C(=CCC[C@@H]2[C@H]3CCCN4CCC[C@H](CN2Cc2c5ccccc5cc5ccccc25)[C@@H]34)c2ccc(F)cc2)cc1	5.28	
COC(=O)CCC[C@@H]1[C@H]2CCCN3CCC[C@H](CN1Cc1ccc(OC)c(OC)c1Cl)[C@@H]23	5.08	
COc1cccc(CN2C[C@H]3CCCN4CCC[C@@H]([C@H]34)[C@H]2CCCC(=O)O)c1OC	< 4.40	
COC(=O)CCC[C@@H]1[C@H]2CCCN3CCC[C@H](CN1Cc1ccccc1OC)[C@@H]23	4.99	
